Source: ChEMBL document CHEMBL2093137, “WHO-TDR NTD Screening”
Values after ≈ are worked out from the molar mass of the structure shown.

What was measured:
[1] = tested on: Trypanosoma brucei brucei; experiment: WHO-TDR: Human African Trypanosomiasis (HAT); assay type: functional, organism-based; details: Squib-427
In short: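 In this whole-organism screen, the target was the bloodstream form of Trypanosoma brucei, strain Squib 427. A diverse set of 10,000 compounds from Life Chemicals, previously filtered for drug-likeness and reactive groups, was assayed by standard published procedures using reference drugs as positive controls. Each value is an IC50 for antiparasitic potency.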

[2] = WHO-TDR: Cytotoxicity; assay type: toxicity, cell-based; details: human, MRC5 cells
[3] = tested on: Leishmania infantum; experiment: WHO-TDR: Leishmaniasis; assay type: functional, organism-based, Mus musculus; details: Macrophage
In short: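 Intracellular amastigotes of Leishmania infantum MHOM/MA(BE)/67, hosted in murine peritoneal macrophages, were exposed to compounds from a 10,000-member diverse library supplied by Life Chemicals. The library had been filtered for drug-likeness and reactive groups. The reported IC50 expresses antiparasitic potency.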

[4] = tested on: Onchocerca ochengi; experiment: WHO-TDR: Onchocerciasis; assay type: functional; set-up: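 at 12.5 µM on microfilariae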
In short: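 Values are reported as percent inhibition and as IC50. They come from a whole-organism screen of a 10,000-compound diverse Life Chemicals library against microfilariae of Onchocerca ochengi or Onchocerca lienalis. The screen followed previously published standard procedures, with reference drugs as positive controls.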

[5] = tested on: Schistosoma mansoni; experiment: WHO-TDR: Schistosomiasis; assay type: functional; set-up: concentration or dose not given beside the values
In short: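 Values are reported as percent inhibition and IC50. They come from a whole-organism screen of a 10,000-compound diverse Life Chemicals library against larval and/or adult worms of Schistosoma mansoni, Puerto Rican strain. The library had been filtered for drug-likeness and reactive groups.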

[6] = tested on: Plasmodium falciparum K1; experiment: WHO-TDR: Malaria; assay type: functional, organism-based, Homo sapiens; details: Erythrocyte
In short: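 Previously published standard procedures, including a reference drug as positive control, were used to screen whole Plasmodium falciparum K1 parasites inside human red blood cells. IC50 is the measure of antiplasmodial potency. The compounds were a 10,000-member diverse Life Chemicals library.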

[7] = tested on: Trypanosoma cruzi; experiment: WHO-TDR: Chagas disease; assay type: functional, organism-based, Homo sapiens; details: MRC5
In short: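 Following previously published standard procedures, with a reference drug as positive control, a whole-organism assay was run on Trypanosoma cruzi Tulahuen CL2 beta-galactosidase strain amastigotes inside MRC-5SV2 human lung fibroblast host cells. The 10,000 compounds tested formed a diverse Life Chemicals library filtered for drug-likeness and reactive groups. Results are expressed as IC50 for antiparasitic potency.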

Row | Compound | IC50 [1] [µg/mL] | IC50 [2] [µg/mL] | IC50 [3] [µg/mL] | % Inhibition [4] [%] | % Inhibition [5] [%] | IC50 [6] [µg/mL] | IC50 [7] [µg/mL]
1 | Cc1ccc(SCC(=O)Nc2ccccc2-c2nc3ccccc3[nH]2)cc1 | > 11.2 | > 11.2 | > 11.2 | 100 | 0 | > 11.2 | > 11.2
2 | COc1ccc(-c2nc(NC(=O)CSc3ccc(Cl)cc3)sc2C)cc1 | 3.93 (≈ 9.71 µM) | > 12.1 | > 12.1 | 100 | 0 | 0.41 (≈ 1.01 µM) | 1.52 (≈ 3.76 µM)
3 | Cc1ccc(S(=O)(=O)CC(=O)Nc2cccc(Cl)c2)cc1 | > 9.71 | > 9.71 | > 9.71 | 100 | 0 | > 9.71 | > 9.71
4 | O=C(CS(=O)(=O)c1ccc(Cl)cc1)Nc1nc(-c2ccc(F)cc2)cs1 | > 12.3 | > 12.3 | > 12.3 | 100 | 0 | > 12.3 | > 12.3
5 | O=C(NCC(c1ccco1)N1CCN(c2ccc(F)cc2)CC1)OCc1ccccc1 (stereo not given) | 4.11 (≈ 9.71 µM) | > 12.7 | > 12.7 | 100 | 0 | > 12.7 | 3.86 (≈ 9.13 µM)
6 | Cc1ccc(SCCC(=O)Nc2nc(-c3ccccn3)cs2)cc1 | > 10.7 | 8.21 (≈ 23.1 µM) | > 10.7 | 75 | 25 | > 10.7 | 0.368 (≈ 1.03 µM)
7 | COc1cccc(C(=O)Nc2ccc(C)cc2C(=O)c2ccccc2)c1OC | 7.21 (≈ 19.2 µM) | > 11.3 | 4.75 (≈ 12.6 µM) | 100 | 0 | > 11.3 | 3.69 (≈ 9.83 µM)
8 | O=C(CCS(=O)(=O)c1ccc(Cl)cc1)Nc1cccc(-c2nc3ccccc3o2)c1 | > 13.2 | > 13.2 | 4.28 (≈ 9.71 µM) | 100 | 0 | > 13.2 | > 13.2
9 | O=C(Cc1cccs1)Nc1cccc(-c2ccc3nnc(-c4cccnc4)n3n2)c1 | 3.81 (≈ 9.24 µM) | 4.45 (≈ 10.8 µM) | > 12.4 | 100 | 0 | 2.67 (≈ 6.46 µM) | > 12.4
10 | COc1ccc(C)c2sc(N(Cc3cccnc3)C(=O)Cc3ccccc3)nc12 | 3.87 (≈ 9.6 µM) | > 12.1 | > 12.1 | 0 | 0 | 3.83 (≈ 9.49 µM) | 0.992 (≈ 2.46 µM)
11 | C=CCN(CC=C)S(=O)(=O)c1ccc(C(=O)Nc2nnc(-c3ccc(C)cc3C)o2)cc1 | 0.988 (≈ 2.18 µM) | 4.48 (≈ 9.9 µM) | 5.72 (≈ 12.7 µM) | 0 | 0 | > 13.6 | 0.583 (≈ 1.29 µM)
12 | CCSc1nnc2ccc(-c3ccc(CC)cc3)nn12 | > 8.53 | > 8.53 | > 8.53 | 100 | 0 | > 8.53 | > 8.53
13 | CCOC(=O)c1ccc(NC(=O)CCSc2ccc(C)cc2)cc1 | > 10.3 | > 10.3 | > 10.3 | 100 | 0 | > 10.3 | > 10.3
14 | O=C(Nc1cccc(-c2ccc3nnc(-c4cccs4)n3n2)c1)c1c(F)cccc1F | 0.481 (≈ 1.11 µM) | > 13 | > 13 | 50 | 0 | 5.18 (≈ 11.9 µM) | > 13
15 | O=S(=O)(Nc1ccc(-c2ccc3nnc(-c4ccccn4)n3n2)cc1)c1ccccc1F | > 13.4 | > 13.4 | > 13.4 | 100 | 0 | 5.88 (≈ 13.2 µM) | > 13.4
16 | O=C(Nc1cccc(-c2ccc3nnc(-c4ccncc4)n3n2)c1)c1ccc2ccccc2n1 | > 13.3 | > 13.3 | > 13.3 | 0 | 0 | 0.482 (≈ 1.09 µM) | 7.48 (≈ 16.9 µM)
17 | Cc1ccc(SCCC(=O)Nc2cc(Cl)cc(Cl)c2)cc1 | > 10.2 | > 10.2 | > 10.2 | 100 | 0 | > 10.2 | > 10.2
18 | O=C(Nc1cccc(-c2ccc3nnc(-c4cccnc4)n3n2)c1)c1ccco1 | > 11.5 | > 11.5 | > 11.5 | 100 | 0 | 1.82 (≈ 4.75 µM) | > 11.5
19 | Cc1nnc2ccc(-c3ccc(NS(=O)(=O)c4ccc5c(c4)CCCC5)cc3)nn12 | 4.63 (≈ 11 µM) | > 12.6 | 4.07 (≈ 9.71 µM) | 100 | 0 | > 12.6 | 4.92 (≈ 11.7 µM)
20 | CNC(=O)c1ccsc1NC(=O)CSc1ccc(Cl)cc1 | 5.06 (≈ 14.8 µM) | > 10.2 | > 10.2 | 100 | 0 | > 10.2 | 4.93 (≈ 14.5 µM)
21 | CCOc1ccc2nc(NC(=O)CS(=O)(=O)c3ccc(Cl)cc3)sc2c1 | > 12.3 | > 12.3 | > 12.3 | 100 | 0 | > 12.3 | > 12.3
22 | O=C(COc1ccccc1)NCC(c1ccco1)N1CCN(c2ccc(F)cc2)CC1 (stereo not given) | 4.02 (≈ 9.49 µM) | > 12.7 | > 12.7 | 100 | 0 | > 12.7 | 4.08 (≈ 9.63 µM)
23 | CCOc1ccc2nc(N(Cc3cccnc3)C(=O)c3ccc(Cl)s3)sc2c1 | > 12.9 | > 12.9 | > 12.9 | 0 | 0 | 4.14 (≈ 9.62 µM) | 0.397 (≈ 0.922 µM)
24 | NS(=O)(=O)c1ccc2nc(NC(=O)CCSc3ccc(Cl)cc3)sc2c1 | 4.31 (≈ 10.1 µM) | > 12.8 | > 12.8 | 100 | 0 | > 12.8 | > 12.8
25 | CC(=O)c1ccc(C(=O)N(Cc2cccnc2)c2nc3c(F)cc(F)cc3s2)cc1 | 5.26 (≈ 12.4 µM) | > 12.7 | > 12.7 | 100 | 0 | 6.29 (≈ 14.8 µM) | 1.31 (≈ 3.09 µM)
